Screening results (PubChem)
TRPC4 act: opens the mouse TRPC4 cation channel; Q9QUQ5; HEK293 TRPC4beta/mu-opioid, Fluo4 calcium fluorescence; stronger effect = higher value; B-score at 10 µM; hit rate 0.49% among 310,000; AID 2237;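 active = B-score above 5 SD of library B-scores, and initial fluorescence ratio not above library mean plus 5 SD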;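 also: positive B-score marks a calcium rise read as TRPC4 activation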
Target sequence (Q9QUQ5 whole entry, looked up): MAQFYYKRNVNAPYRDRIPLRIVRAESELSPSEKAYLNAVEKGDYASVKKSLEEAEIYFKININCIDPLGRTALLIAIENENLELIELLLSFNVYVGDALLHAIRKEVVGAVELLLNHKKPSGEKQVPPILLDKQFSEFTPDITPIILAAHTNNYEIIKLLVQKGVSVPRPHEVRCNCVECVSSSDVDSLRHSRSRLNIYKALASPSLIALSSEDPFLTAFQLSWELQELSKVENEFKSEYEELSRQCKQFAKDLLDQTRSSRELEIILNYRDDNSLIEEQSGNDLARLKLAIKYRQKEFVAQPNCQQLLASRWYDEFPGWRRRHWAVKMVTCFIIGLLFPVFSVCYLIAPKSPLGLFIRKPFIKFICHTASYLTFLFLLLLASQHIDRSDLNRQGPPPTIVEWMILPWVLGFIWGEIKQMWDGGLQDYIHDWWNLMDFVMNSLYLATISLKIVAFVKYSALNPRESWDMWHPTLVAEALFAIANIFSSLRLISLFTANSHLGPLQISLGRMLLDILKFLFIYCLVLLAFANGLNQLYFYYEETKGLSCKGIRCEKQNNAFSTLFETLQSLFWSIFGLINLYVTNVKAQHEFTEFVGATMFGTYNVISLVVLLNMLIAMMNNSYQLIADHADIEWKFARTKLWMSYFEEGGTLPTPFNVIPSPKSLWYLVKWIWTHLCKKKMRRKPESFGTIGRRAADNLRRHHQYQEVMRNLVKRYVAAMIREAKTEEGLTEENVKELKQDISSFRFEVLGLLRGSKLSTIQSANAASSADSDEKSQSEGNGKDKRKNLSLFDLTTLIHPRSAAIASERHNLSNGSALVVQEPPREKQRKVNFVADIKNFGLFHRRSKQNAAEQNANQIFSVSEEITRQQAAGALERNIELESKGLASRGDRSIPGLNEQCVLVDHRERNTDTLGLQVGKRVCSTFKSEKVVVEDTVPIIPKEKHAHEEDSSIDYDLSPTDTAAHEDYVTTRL
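Material: TRPC4beta and mu-opioid receptor HEK293 stable cells | Incubation: 45 min room-temperature Fluo4 loading, 110 s read | Detection: Kinetic Fluo4 calcium fluorescence | Measure: Integrated baseline-normalised fluorescence ratio, converted to per-well B score | Benchmarks: Low control buffer alone, high control maximal DAMGO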
FID counter: counter-screen for HCV NS3 helicase inhibitors: DNA intercalator displacement; AID 1845; hit rate 0.17% among 290,000; inhibition, % at 7.9 µM; DNA fluorescent intercalator displacement, fluorescence; in the data active = inhibition above about 37%;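 also: higher means more ethidium bromide displaced from hairpin DNA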
TRPC6 inh: blocks the mouse TRPC6 cation channel | HEK293-TRPC6, membrane potential dye, ACh-evoked depolarization; stronger effect = lower value | B-score at 10 µM | hit rate 1.1% among 310,000 | AID 2553;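 active = B-score under library mean minus 3 SD, initial fluorescence not abnormally high, positive integrated signal ratio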;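 also: B-score derived from integrated fluorescence ratio over the kinetic read; more negative B-score means stronger inhibition of depolarization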
TRPC4 inh: inhibitors of mouse TRPC4 channel. HEK293 TRPC4beta/mu-opioid, DAMGO-evoked Fluo4 calcium flux; stronger effect = lower value. hit rate 0.39% among 300,000. B-score at 10 µM;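 active = B-score over 3 SD under the library average, no early fluorescence shift, positive overall ratio signal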
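Material: HEK293 cells with stable TRPC4beta plus mu-opioid receptor expression / Probe or stimulus: DAMGO in two steps, submaximal then maximal / Compound: single concentration per test compound / Technique: kinetic Fluo4 fluorescence imaging of calcium influx / Read-out: per-well B score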
TRPC4 potent: allosterically enhances the mouse TRPC4 cation channel; Q9QUQ5; HEK293 TRPC4beta/mu-opioid, DAMGO EC20, Fluo-4 Ca2+ flux; stronger effect = higher value; B-score at 10 µM; hit rate 0.42% among 310,000; AID 2227;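 active = B-score of calcium response area above 5 SD of library B-scores, with initial fluorescence ratio within 5 SD of library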
TRPC6 activator: mouse TRPC6 channel activation; HEK293-TRPC6 membrane potential dye fluorescence; stronger effect = higher value; B-score at 10 µM; hit rate 0.13% among 310,000; AID 2550;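 active = B-score of the integrated fluorescence ratio above library mean plus 3 SD, and starting fluorescence ratio within library mean plus 5 SD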;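 also: higher score means more depolarization so channel activation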
A number is an active result. A selection: hits, their analogues and other compounds. The true share with any hit is near 2.3%.

`Fc1ccccc1Sc1ccccc1CNC1=NCCN1` gave TRPC4 act inactive, FID counter inactive, TRPC6 inh inactive, TRPC4 inh -6, TRPC4 potent inactive and TRPC6 activator inactive.
NC(=O)N=Nc1c(O)[nH]c2c(Br)cc(Br)cc12 was read as TRPC4 act inactive, FID counter inactive, TRPC6 inh inactive, TRPC4 inh inactive, TRPC4 potent 11 and TRPC6 activator inactive.
For CCCCN(CC)CCNc1c(N2CCN(C(=O)OCC)CC2)c(=O)c1=O the results were TRPC4 act 124, FID counter inactive, TRPC6 inh inactive, TRPC4 potent inactive and TRPC6 activator inactive.
For COc1ccccc1NC(=O)C1(c2ccccc2)CCCC1 the results were TRPC4 act inactive, FID counter inactive, TRPC6 inh inactive, TRPC4 inh inactive, TRPC4 potent 13 and TRPC6 activator inactive.
`NC(=O)c1sc(=S)n2c1[nH]c(=O)c1sccc12` gave TRPC4 act inactive, FID counter inactive, TRPC6 inh inactive, TRPC4 inh inactive, TRPC4 potent 10 and TRPC6 activator inactive.
O=C(CN1CCN(C(=O)C2CCCO2)CC1)Nc1cc(C(F)(F)F)ccc1Cl (configuration not stated) was read as TRPC4 act inactive, FID counter inactive, TRPC6 inh inactive, TRPC4 inh inactive, TRPC4 potent inactive and TRPC6 activator inactive.
Screening Cc1noc(C)c1S(=O)(=O)N1CCN(S(=O)(=O)c2ccccc2C#N)CC1 returned TRPC4 act inactive, FID counter inactive, TRPC6 inh inactive, TRPC4 inh inactive, TRPC4 potent inactive and TRPC6 activator inactive.
CCOC(=O)C1=C(C)N(C)C(=S)NC1c1cccc(Cl)c1Cl (configuration not stated) was read as TRPC4 act inactive, FID counter inactive, TRPC6 inh inactive, TRPC4 inh inactive, TRPC4 potent 21 and TRPC6 activator inactive.
CCOC(=O)C1(CCOc2ccccc2)CCN(Cc2cccs2)CC1 was read as TRPC4 act inactive, FID counter inactive, TRPC6 inh inactive, TRPC4 inh -5, TRPC4 potent inactive and TRPC6 activator inactive.
Screening O=C(Nc1ccc(Cl)cc1Cl)NC1CCN(S(=O)(=O)c2ccc(F)cc2)CC1 returned TRPC4 act inactive, FID counter inactive, TRPC6 inh inactive, TRPC4 inh inactive, TRPC4 potent inactive and TRPC6 activator inactive.
CCOC(=O)c1c(C)[nH]c(C)c1S(=O)(=O)N(C)CC(=O)Nc1cccc(C)n1 was read as TRPC4 act inactive, FID counter inactive, TRPC6 inh inactive, TRPC4 inh inactive, TRPC4 potent inactive and TRPC6 activator inactive.
CSc1ccc(Cc2ccc(Cl)cc2Cl)nn1 was read as TRPC4 act inactive, FID counter inactive, TRPC6 inh inactive, TRPC4 inh inactive, TRPC4 potent inactive and TRPC6 activator inactive.
Screening CC(C)(C)c1cc(C(=O)NNC(=O)Nc2ccccc2)n(Cc2ccccc2)n1 returned TRPC4 act inactive, FID counter inactive, TRPC6 inh inactive, TRPC4 inh inactive, TRPC4 potent inactive and TRPC6 activator inactive.
Screening COC(=O)C1=C(CCc2ccccc2)NC(=O)NC1c1ccc(C#N)cc1 (configuration not stated) returned TRPC4 act inactive, TRPC6 inh inactive, TRPC4 inh inactive, TRPC4 potent inactive and TRPC6 activator inactive.
For CN(C)c1ccc(C(C(=O)NCC2CCCO2)N(Cc2ccccc2)C(=O)c2snc(C(N)=O)c2N)cc1 (configuration not stated) the results were TRPC4 act inactive, FID counter inactive, TRPC6 inh inactive, TRPC4 inh inactive, TRPC4 potent inactive and TRPC6 activator inactive.
`Cc1cccc(NC(=O)CSc2nnc(-c3cc(C)n(-c4ccccc4)c3C)o2)c1C` gave TRPC4 act inactive, FID counter inactive, TRPC6 inh inactive, TRPC4 inh -7, TRPC4 potent inactive and TRPC6 activator inactive.
COCCn1nnnc1C(c1cc2ccc(OC)cc2[nH]c1=O)N1CCN(C2CCCCC2)CC1 (configuration not stated) was read as TRPC4 act 136, FID counter inactive, TRPC6 inh inactive, TRPC4 inh inactive, TRPC4 potent inactive and TRPC6 activator inactive.
`CCOc1ccc(-n2c(=O)c3sccc3n(CC(=O)NCC3CCCO3)c2=O)cc1` (configuration not stated) gave TRPC4 act inactive, FID counter inactive, TRPC6 inh inactive, TRPC4 inh inactive, TRPC4 potent inactive and TRPC6 activator inactive.
Screening COc1cc(OC)cc(C(=O)NCC(=O)N2CCN(c3ccc(O)cc3)CC2)c1 returned TRPC4 act inactive, FID counter inactive, TRPC6 inh inactive, TRPC4 inh inactive, TRPC4 potent inactive and TRPC6 activator inactive.
Screening CCCNC(=O)c1nnsc1S(=O)c1ccc(Cl)cc1 (configuration not stated) returned TRPC4 act inactive, FID counter inactive, TRPC6 inh inactive, TRPC4 inh -6, TRPC4 potent inactive and TRPC6 activator inactive.
For COc1cc2c(cc1OC)CN(C(=O)c1cc(S(=O)(=O)N3CCOCC3)ccc1C)CC2 the results were TRPC4 act inactive, TRPC6 inh inactive, TRPC4 inh inactive, TRPC4 potent inactive and TRPC6 activator inactive.
`O=C1Nc2cc(C(=O)NCCCN3CCOCC3)ccc2S/C1=C/c1ccccc1F` gave TRPC4 act inactive, FID counter inactive, TRPC6 inh inactive, TRPC4 inh -6, TRPC4 potent inactive and TRPC6 activator inactive.
Screening CCOC(=O)C1(CCOc2ccccc2)CCN(Cc2cccn2-c2ncccn2)CC1 returned TRPC4 act inactive, FID counter inactive, TRPC6 inh inactive, TRPC4 inh -9, TRPC4 potent inactive and TRPC6 activator inactive.
CN1CCCC(OC(=O)c2cc(Br)ccc2Cl)C1 (configuration not stated) was read as TRPC4 act 126, FID counter inactive, TRPC6 inh inactive, TRPC4 inh inactive, TRPC4 potent 10 and TRPC6 activator inactive.
`Cc1ccc(NC(=S)NCc2ccc(Cl)cc2)c(OC(F)F)c1` gave TRPC4 act inactive, FID counter inactive, TRPC6 inh inactive, TRPC4 inh inactive, TRPC4 potent inactive and TRPC6 activator inactive.
Screening COc1ccc2c(C)cc(N3CCN(c4ccc(F)cc4)CC3)nc2c1 returned TRPC4 act inactive, FID counter inactive, TRPC6 inh inactive, TRPC4 inh inactive, TRPC4 potent inactive and TRPC6 activator inactive.
For CCOC(=O)C1=NN(C(=O)COc2ccccc2)C(O)(c2ccc(Br)cc2)C1 (configuration not stated) the results were TRPC4 act 47, FID counter inactive, TRPC6 inh inactive, TRPC4 inh inactive, TRPC4 potent inactive and TRPC6 activator inactive.
`COc1ccccc1CNC(=O)CSc1nnc2c(n1)[nH]c1ccc(F)cc12` gave TRPC4 act inactive, FID counter inactive, TRPC6 inh inactive, TRPC4 inh inactive, TRPC4 potent inactive and TRPC6 activator inactive.
